Screening results deposited in PubChem by several laboratories.
D1 mod: allosterically modulates the human D1 dopamine receptor; AID 641; B-score at 10 µM; HEK293 D1, CRE-luciferase, dopamine EC30 potentiation; actives deviate in either direction; 58,000 tested, 5.9% active;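 active = luminescence count or its row- and column-corrected plate score outside the 99.7% band of the plate's sample wells, on either side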
Target sequence (P21728 whole entry, looked up): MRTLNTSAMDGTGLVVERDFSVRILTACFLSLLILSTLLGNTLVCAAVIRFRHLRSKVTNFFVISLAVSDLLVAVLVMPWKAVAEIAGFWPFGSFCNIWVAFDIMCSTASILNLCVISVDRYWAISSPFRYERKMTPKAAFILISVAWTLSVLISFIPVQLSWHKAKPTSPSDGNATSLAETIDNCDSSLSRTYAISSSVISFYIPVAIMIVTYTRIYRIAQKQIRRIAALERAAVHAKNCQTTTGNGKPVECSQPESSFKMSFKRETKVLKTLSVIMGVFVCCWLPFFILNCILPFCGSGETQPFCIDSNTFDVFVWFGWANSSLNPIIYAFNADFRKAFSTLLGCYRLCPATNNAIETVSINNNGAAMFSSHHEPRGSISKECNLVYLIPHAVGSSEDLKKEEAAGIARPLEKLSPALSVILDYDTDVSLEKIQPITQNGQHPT
Calb biofilm kill: kills Candida albicans biofilms | C. albicans biofilm + clotrimazole, Alamar Blue | inhibition, % at 6 µM | 85,000 tested, 0.14% active | AID 834;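 active = inhibition above 20%; inactive = inhibition below 20%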;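 also: preformed 24 hr biofilms exposed to compound for 48 hr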
AP ELISA ortho: orthogonal test for alternative complement pathway inhibitors. Human serum alternative complement pathway, LPS-coated ELISA, C3 deposition; tested in compound mixtures. inhibition, % at 5 µM. 62,000 tested, 0.08% active. AID 1235;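 active = inhibition above 30% in each of the two pooled mixtures holding the compound, so the lower value exceeds 30%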
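Test system – human serum alternative complement pathway, C3 deposition on LPS-coated wells · Buffer or medium – diluted human serum in Mg2+-EGTA GVB++ · Compound dosing – 5 µM each compound, pools of ten, 50 µM per pool · Schedule – 1 h serum-compound exposure at 37 °C · Measured by – Anti-C3 ELISA, OD 450 nm · Read-out basis – percent inhibition of C3 deposition onto LPS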
MMP13 inh: blocks human MMP13 activity; MMP-13 fTHP FRET cleavage, Mca fluorescence; inhibition, % at 4 µM; 65,000 tested, 0.07% active; AID 570;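 active = inhibition above the mean of compound-free control plate wells plus 3 SD, cut at about 14% in these data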
hDAT+cocaine: human DAT dopamine uptake with cocaine, either direction. Q01959. LLC-PK1 hDAT cells, [14C]-dopamine uptake with cocaine IC80; actives deviate in either direction. B-score at 10 µM. 110,000 tested, 1.3% active. AID 449768;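 active = Z score or B-score, a plate-position-corrected score, falls beyond the plate's 99.7% confidence bounds, in either direction; inactive = both scores lie inside the 99.7% bounds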
A number is an active result; – = inactive; · = no result shown. Many of the other results were omitted from the sample, so hits are more common in it than they were.

SMILES | D1 mod | Calb biofilm kill | AP ELISA ortho | MMP13 inh | hDAT+cocaine
COc1cc(CCC(=O)N2CCN(c3ccc(N4CCOCC4)nn3)CC2)cc(OC)c1OC | – | – | – | – | ·
COc1ccc(OCc2nnc(SC3CCOC3=O)n2-c2ccccc2)cc1 (stereo unspecified) | – | – | – | – | –
Cc1ccc(N(CC(=O)NCc2ccc(F)cc2)S(=O)(=O)c2cccs2)cc1 | · | – | · | · | –
CN(C)c1nc(Oc2ccc(=O)n(-c3ccccc3)n2)nc(N2CCOCC2)n1 | 5.6 | – | – | – | –
CC(=O)Oc1ccc2ccccc2c1C(NC(=O)Cc1ccccc1)c1ccc(Cl)cc1 (stereo unspecified) | · | · | · | · | –
O=C(Cn1nnc(-c2cccs2)n1)N1c2ccccc2Sc2ccc(C(F)(F)F)cc21 | · | – | · | · | –
O=C(Oc1cccc(NC(=O)c2ccco2)c1)c1cccc(S(=O)(=O)N2CCCCC2)c1 | · | – | · | · | -7.9
COc1cccc(-c2cc(C(=O)Nc3cnn(Cc4ccc(F)cc4)c3)no2)c1 | -3 | – | – | – | –
Cc1nc2ccccc2c(=O)n1CCN1CCOCC1 | · | – | · | · | –
CCC1(CC)Cc2ccccc2-c2nc(NCCO)[nH]c(=O)c21 | · | – | · | · | -2.7
O=C(Cn1cc2c(n1)CCCC2)NCCCN1CCN(c2ccccc2F)CC1 | -3.1 | – | – | – | –
CCC1=Nc2cc(C(=O)O)ccc2Sc2ccccc21 | · | · | · | · | –
COc1ccc(C(=O)c2coc3ccc(O)c(CN4CCCCC4)c23)cc1 | – | – | – | – | 3.5
COc1ccc(NC(=O)c2cc(-c3ccc(C)o3)nc3ccccc23)cc1OC | -4.71 | – | – | – | –
CCOC(=O)c1nnn(-c2nonc2N)c1-c1ccccc1 | 9 | – | – | – | –
CCCn1c(-c2cccs2)nc2nc3ccccc3nc21 | · | – | · | · | –
Cn1c(SCc2c(F)cccc2Cl)nnc1-c1cccs1 | – | – | – | – | 2.3
CCn1cc(C(=O)O)c(=O)c2cc(F)c(N3CCNCC3)cc21 | – | 22 | – | – | –
COc1ccc(C2=NOC(C)(c3nnc(-c4ccc(F)cc4)o3)C2)cc1 (stereo unspecified) | · | · | · | · | –
CC(C)c1ccc(NC(=O)CN(Cc2ccccc2)S(C)(=O)=O)cc1 | · | – | · | · | 3
COc1ccc(NC(=O)c2ccco2)cc1NC(=O)c1ccc(C)cc1 | – | – | – | – | –
COCP(=O)(c1ccccc1)c1ccccc1 | · | – | · | · | 1.5
CCOC(=O)c1cc2occc2n1CC(=O)N1CCCc2ccccc21 | 4.2 | – | – | – | –
COC(=O)c1ccc(CNC(=O)/C=C/c2cc([N+](=O)[O-])ccc2OC(F)F)cc1 | · | · | · | · | –
O=c1cc2c(nn1Cc1ccccc1Cl)-c1ccccc1CC2 | · | – | · | · | –
SMILES | D1 mod | Calb biofilm kill | AP ELISA ortho | MMP13 inh | hDAT+cocaine
CCOc1ccc(C2/C(=C(/O)c3ccc(OC)cc3)C(=O)C(=O)N2c2cc(C)on2)cc1OC (stereo unspecified) | – | – | – | – | 3.6
CCCC(=O)N1CCN(c2nc(CC(C)C)c3c(c2C#N)CCC3)CC1 | – | – | · | – | 2.6
Cc1ccc(C23CC4CC(CC(CC(=O)N5CCOCC5)(C4)C2)C3)cc1 | · | – | · | · | –
CC(C)N=C(NC#N)SCC(=O)NC(C)(C)C | – | – | – | – | –
O=C(c1ccccn1)N(Cc1cc2ccccc2[nH]c1=O)C1CCCCC1 | – | – | – | – | 2.9
CN(C)c1ccc(C=Nc2cnn(C)c2C(N)=O)cc1 | · | – | · | – | 1.8
CCCCCCCCC[n+]1cccc2c3ccccc3ccc21 | · | · | · | · | 3.17
Cn1c(SCCOc2ccccc2Cl)nnc1-c1cccs1 | · | – | · | · | –
C=C(C)c1cccc(C(C)(C)NC(=O)N(Cc2ccccc2)Cc2ccco2)c1 | · | – | · | · | ·
CCCc1cc(C(=O)NC2CCCC2)no1 | – | · | 40 | – | –
CCCC(=O)Nc1cc(-c2cn3cccnc3n2)ccc1OC | -3.4 | · | – | – | –
C#Cc1ccc([C@@H]2C=C(C(=O)NC3CC3)O[C@H](OCCCCO)C2)cc1 | · | · | · | · | –
Cc1cc(-c2ccccc2)nc2cc(C(=O)NCCCn3ccnc3)nn12 | – | – | – | – | –
Cc1onc(-c2ccccc2)c1C(=O)NCC1COc2ccccc2O1 (stereo unspecified) | · | – | · | · | –
Cc1ccccc1OCC(O)Cn1c(=N)n(CCN2CCOCC2)c2ccccc21 (stereo unspecified) | -4.9 | – | · | – | –
CCn1cc(C(=O)NC2CCC(C)CC2)c(=O)c2cc(S(=O)(=O)N3CCCCC3)ccc21 (stereo unspecified) | – | – | – | – | 2.21
CCC1=Nc2cc(C(=O)NCCCOC(C)C)ccc2Sc2ccccc21 | · | – | · | · | -7.17
CCOC(=O)CC1C(=O)NCCN1S(=O)(=O)c1ccccc1Cl (stereo unspecified) | · | · | · | · | –
COc1ccc(-c2nnc(SCC(=O)N3CCc4ccccc4C3)o2)cc1 | – | – | – | – | 3.2
COc1ccc(CCNc2oc(-c3ccccc3OC)nc2C#N)cc1OC | – | – | – | – | 4.6
CCCc1nc(SCC(N)=O)[nH]c(=O)c1CC | -2.8 | – | – | – | –
CCc1cc2c(=O)c(Oc3ccccc3)c(C)oc2cc1O | – | – | – | – | -2.48
O=C(NCc1ccc(OC(F)(F)F)cc1)C1CC(c2cccc(F)c2)=NO1 (stereo unspecified) | · | · | · | · | –
O=C(O)c1cccc(COc2ccc(CO)cc2Cl)c1 | -7.1 | · | – | – | –
CC(C)C(=O)Nc1ccc(-c2nc3cccnc3o2)cc1 | -3.2 | – | – | – | –
SMILES | D1 mod | Calb biofilm kill | AP ELISA ortho | MMP13 inh | hDAT+cocaine
Cc1nc(N2CCOCC2)c(C#N)c2c1COC(C)(C)C2 | · | – | · | – | –
COc1ccc(C(=O)N2CCN(c3ccc(C)cc3C)CC2)cc1OC | – | – | – | – | –
COCCOC(=O)C1=C(C)NC2=C(C(=O)CC(C)(C)C2)C1c1ccc(N(C)C)cc1 (stereo unspecified) | -5.8 | – | – | – | –
O=C(Nc1ccccc1Cl)N1CCN(c2ccc3nnc(-c4ccc(F)cc4)n3n2)CC1 | – | · | – | – | ·
Fc1ccccc1N1CCN(CCCNc2ccc3nncn3n2)CC1 | -6.1 | – | – | – | –
CC(=O)Nc1sc(NC(=O)c2ccc(Cl)cc2)nc1-c1cccs1 | · | · | · | · | –
CCn1cc(C(=O)NCc2ccco2)c(=O)c2cc(S(=O)(=O)N3CCCCCC3)ccc21 | – | – | – | – | –
Cc1ccccc1-n1nc(C)c2cc(C(=O)NCc3cccnc3)sc21 | -4.69 | · | – | – | –
O=C(CCCc1c[nH]c2ccccc12)N1CCN(c2ccc(N3CCOCC3)nn2)CC1 | – | – | – | – | 2.5
CC1(c2nnc(-c3cccc(Cl)c3)o2)CC(c2cccnc2)=NO1 (stereo unspecified) | · | · | · | · | –
CC(SC1CCCC1)C(=O)NC(C)(C#N)C(C)C (stereo unspecified) | -2.12 | – | – | – | –
O=C(CSCC(=O)N1CCCc2ccccc21)Nc1nc(-c2ccccc2)cs1 | · | · | · | · | –
CCCNC(=O)C(Cc1ccccc1)NS(=O)(=O)c1ccc2c(c1)CCC(=O)N2 (stereo unspecified) | – | – | – | – | -2.2
CN(C)/C=C(\C#N)C(=O)Nc1ccc(F)cc1 | · | · | · | · | -2.24
COc1ccc(S(=O)(=O)N2CC3CCCN3c3ccc(C(F)(F)F)cc32)cc1 (stereo unspecified) | · | · | · | · | –
COc1ccc(NC(=O)c2ccc3snnc3c2)cc1 | · | – | · | · | -2.9
Brc1ccc(-c2nnc3n2CCCCC3)cc1 | · | – | · | · | –
